{
  "source": "paper PMC7495496",
  "about": "(DNA repair, 2019)",
  "key": {"[1]": {"biological_target": "T1, xlKu80 vWA(S229A) (Xenopus laevis, UniProt Q6DDS9, C190S/DEL171-188/S229A)", "T1 sequence (Q6DDS9 with tags, fused parts or gaps DEL171-188/C190S/S229A limits assumed)": "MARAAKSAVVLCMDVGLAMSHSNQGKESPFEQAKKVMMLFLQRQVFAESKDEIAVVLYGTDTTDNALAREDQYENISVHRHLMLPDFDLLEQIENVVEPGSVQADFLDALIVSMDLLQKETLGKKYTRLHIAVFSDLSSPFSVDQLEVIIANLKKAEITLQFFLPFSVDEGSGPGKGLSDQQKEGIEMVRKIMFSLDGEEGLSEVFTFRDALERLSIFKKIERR", "assay": "19F NMR binding study, xlKu80 vWA", "conditions": "for binding affinity change resulting from S229A mutation: xlKu80 vWA(S229A) compared with unmodified xlKu80 vWA", "how_it_was_run": "(§1)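 Protein (0.2 mM; wild-type-derived or S229A vWA construct, His-tagged, expressed by autoinduction in E. coli BL21(DE3), Ni-NTA and gel filtration purified) titrated with XLF KBMX peptide carrying 4-fluoro-L-Phe at the penultimate position. Peptide stock held protease inhibitor cocktail. ¹⁹F spectra at 564.279 MHz, 25 °C. Internal standard 0.2 mM 4-fluorobenzamide (−34.9 ppm vs external TFA).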"}, "[2]": {"biological_target": "fluorescein-labeled human APLF KBM peptide (human)", "assay": "fluorescence polarisation"}, "[3]": {"biological_target": "fluorescein-labeled human APLF KBM peptide (human)", "assay": "fluorescence polarisation", "remark": "listed apart in the source"}, "[4]": {"biological_target": "T2, xlKu80 vWA (Xenopus laevis, UniProt Q6DDS9, C190S/DEL171-188)", "T2 sequence (Q6DDS9 with tags, fused parts or gaps DEL171-188/C190S limits assumed)": "T1 sequence (Q6DDS9 with tags, fused parts or gaps DEL171-188/C190S/S229A limits assumed) with A211S", "assay": "19F NMR binding study, xlKu80 vWA", "conditions": "0.2 mM xlKu80 vWA; peptide 0.2, 0.4 and 1.0 mM; 25 °C; 150 mM NaCl, 25 mM HEPES", "how_it_was_run": "as §1"}, "[5]": {"biological_target": "T1, xlKu80 vWA(S229A)", "assay": "X-ray crystallography of xlKu80 vWA", "assay_type": "binding", "conditions": "crystal of xlKu80 vWA(S229A)-KBMX^XLF, PDB: 6TYX, 1.90 Å"}},
  "note": "Substitutions are numbered along the chain they refer to. pKd: −log10 of the molar value. Entries after “also recorded” stand apart in the source; their conditions may differ. Read-outs that look alike come from different tables or passages of the source. Square brackets hold non-standard residues; d marks the D form. Ends that are not written are not given here. Phe(4-F) = N[C@@H](Cc1ccc(F)cc1)C(=O)O",
  "data": [
    {"substance": "KPKKKAKGLF*M [fluorinated XLF KBMX peptide]", "values": [
      {"measurement": "19F NMR linewidth in the presence of vWA(S229A)", "setting": "[1]; 0.2 mM xlKu80 vWA(S229A), 1:1 ratio, 25 °C, 150 mM NaCl, 25 mM HEPES, 1 mM TCEP, 1 mM EDTA, 10 % D2O", "result": 109, "unit": "Hz"},
      {"measurement": "exchange between 19F resonances of bound and free peptide", "setting": "[1]; 19F NMR, 0.2 mM xlKu80 vWA(S229A) plus 0.2, 0.3, 0.4 mM peptide, 25 °C", "result": "slow exchange"}
    ]},
    {"substance": "human Ku80 von Willebrand domain (hsKu80 vWA), 1–240 aa, F47Q/F88Q/L234Q/F237Y (from UniProt P13010 1-240) (domain or fragment)", "values": [
      {"measurement": "pKd", "setting": "[2]", "result": 6.79},
      {"measurement": "pKd", "setting": "[3]", "result": 9.79}
    ]},
    {"substance": "KBMX^XLF peptide: KBMX peptide from XLF (KPKKKAKGL[Phe(4-F)]M; not fully specified; printed as KPKKKAKGLF*M)", "values": [
      {"measurement": "19F NMR binding to xlKu80 vWA", "setting": "[4]", "result": "negligible"},
      {"measurement": "binding affinity change resulting from S229A mutation", "setting": "[1]; 19F NMR", "result": "increases dramatically; also recorded: dramatically increased affinity"},
      {"measurement": "binding affinity change resulting from S229A mutation", "setting": "[1]; 19F NMR, listed as KBMX^XLF motif peptide", "result": "capable of binding"},
      {"measurement": "binding confirmed by X-ray crystallography", "setting": "[5]", "result": "further confirmed by X-ray crystallography"}
    ]},
    {"substance": "isolated Xenopus laevis Ku80 von Willebrand A-like domain (xlKu80 vWA) (domain or fragment)", "values": [
      {"measurement": "pKd", "setting": "[2]", "result": 6.88},
      {"measurement": "pKd", "setting": "[3]", "result": 9.88}
    ]}
  ]
}
